Measurements of several laboratories.
Each line is one published result; the experiments were not run side by side.
Target: Alpha-1D adrenergic receptor (ADRA1D, Homo sapiens, UniProt P25100)
Tested at: 10 µM
Sequence (P25100 1-572, as in one of the studies): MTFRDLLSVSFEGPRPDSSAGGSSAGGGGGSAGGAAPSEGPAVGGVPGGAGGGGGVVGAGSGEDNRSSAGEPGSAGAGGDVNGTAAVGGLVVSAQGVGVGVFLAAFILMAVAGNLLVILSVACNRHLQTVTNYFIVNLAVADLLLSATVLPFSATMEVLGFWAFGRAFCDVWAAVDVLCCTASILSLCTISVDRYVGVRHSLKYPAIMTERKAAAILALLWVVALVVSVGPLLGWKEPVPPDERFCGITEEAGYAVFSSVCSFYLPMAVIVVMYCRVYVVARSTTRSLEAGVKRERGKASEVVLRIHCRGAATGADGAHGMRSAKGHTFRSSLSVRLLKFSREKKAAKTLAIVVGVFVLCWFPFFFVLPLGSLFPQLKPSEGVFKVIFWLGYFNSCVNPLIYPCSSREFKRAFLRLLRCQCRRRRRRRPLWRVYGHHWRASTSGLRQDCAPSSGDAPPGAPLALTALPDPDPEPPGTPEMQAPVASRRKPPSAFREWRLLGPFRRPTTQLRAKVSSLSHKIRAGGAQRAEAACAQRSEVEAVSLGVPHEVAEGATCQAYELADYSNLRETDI

SMILES | test | inhibition [%]
O=C(c1ccc(F)cc1)N(Cc1ccccc1)C1CCCCC1 | cell-free assay | 7
CCN(Cc1ccccc1C(F)(F)F)C(=O)C1CCN(S(=O)(=O)c2ccc3[nH]ncc3c2)CC1 | ligand displacement, radioligand | 5
O=C(Nc1ccc(S(=O)(=O)N2CCC(Cl)CC2)cc1)c1ccc([N+](=O)[O-])o1 | ligand displacement, radioligand | 8
CC(=O)C1=C(C)N(c2cccc(C(F)(F)F)c2)C(=O)N[C@H]1c1ccc(C#N)nc1 | ligand displacement | 7.7
N#Cc1cc(Cn2c(N3CCCC3)nc3ccccc32)ccc1F | ligand displacement | -11.1
CCN(CC)c1ccc(C2Nc3ccc(C(=O)c4ccccc4)cc3NC3=C2C(=O)CC(C)(C)C3)cc1 (centres unmarked) | ligand displacement, radioligand | 8
CC(C)(C)OC(=O)N1CCCC1CNC1CCC(c2cc(F)ccc2F)(S(=O)(=O)c2ccc(Cl)cc2)CC1 (centres unmarked) | cell-free assay | 22.5
CCCNc1nc2ccccc2n1Cc1ccc(Cl)cc1 | ligand displacement | 10.2
